Screening data from PubChem BioAssay.
The list is not random: actives were taken first. Their share in the collection is about 1.9%.
TDP2 inh – TDP2 (human) inhibition, absorbance primary screen | recombinant TDP2, T5PNP hydrolysis, p-nitrophenol absorbance 415 nm | inhibition, % at 12.8 µM | AID 720702 | 370,000 tested, 0.34% active;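 active = inhibition above the mean of all tested compounds plus 3 SD, set per campaign, cut at about 25% in these data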;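 also: 0% = DMSO with enzyme and 100% = buffer with substrate but no TDP2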
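Test system: Human TDP2 enzyme | Reagent: 5 mM T5PNP | Compound dosing: 12.8 µM single point, 1% DMSO | Incubation: Enzyme reaction with compound for 2 h at 37 °C | Technique: p-Nitrophenol epi absorbance | Read-out: % inhibition relative to enzyme-containing and enzyme-free wells | Benchmarks: High control without enzyme, low control DMSO plus TDP2 | Replicates: Singlicate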
MBD2 DNA inh – inhibitors of human MBD2 binding to methylated oligonucleotide. inhibition, % at 4.4 µM. 370,000 tested, 0.31% active. Q9UBB5. TR-FRET. AID 686964; in the data active = inhibition above about 13%
LEDGF integ inh – blocks HIV-1 LEDGF/p75-dependent DNA integration. TR-FRET IN-LEDGF/p75 DNA integration, Eu/Cy5. inhibition, % at 3.7 µM. 370,000 tested, 0.64% active;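 active = inhibition above the screen-wide mean plus 3 SD, cut at about 13% in these data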;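 also: signal is the Cy5 over europium emission ratio at 671 and 618 nm; 0% = plate median of compound wells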
Rin1 Abl inh – blocks binding of human Rin1 to Abl. 360,000 tested, 0.4% active. AID 588664. TR-FRET Rin1/Abl binding, biochemical. P00519+Q13671. inhibition, % at 7.35 µM; in the data active = inhibition above about 5%, passing the limit was not always enough
Target sequence (P00519 whole entry, looked up): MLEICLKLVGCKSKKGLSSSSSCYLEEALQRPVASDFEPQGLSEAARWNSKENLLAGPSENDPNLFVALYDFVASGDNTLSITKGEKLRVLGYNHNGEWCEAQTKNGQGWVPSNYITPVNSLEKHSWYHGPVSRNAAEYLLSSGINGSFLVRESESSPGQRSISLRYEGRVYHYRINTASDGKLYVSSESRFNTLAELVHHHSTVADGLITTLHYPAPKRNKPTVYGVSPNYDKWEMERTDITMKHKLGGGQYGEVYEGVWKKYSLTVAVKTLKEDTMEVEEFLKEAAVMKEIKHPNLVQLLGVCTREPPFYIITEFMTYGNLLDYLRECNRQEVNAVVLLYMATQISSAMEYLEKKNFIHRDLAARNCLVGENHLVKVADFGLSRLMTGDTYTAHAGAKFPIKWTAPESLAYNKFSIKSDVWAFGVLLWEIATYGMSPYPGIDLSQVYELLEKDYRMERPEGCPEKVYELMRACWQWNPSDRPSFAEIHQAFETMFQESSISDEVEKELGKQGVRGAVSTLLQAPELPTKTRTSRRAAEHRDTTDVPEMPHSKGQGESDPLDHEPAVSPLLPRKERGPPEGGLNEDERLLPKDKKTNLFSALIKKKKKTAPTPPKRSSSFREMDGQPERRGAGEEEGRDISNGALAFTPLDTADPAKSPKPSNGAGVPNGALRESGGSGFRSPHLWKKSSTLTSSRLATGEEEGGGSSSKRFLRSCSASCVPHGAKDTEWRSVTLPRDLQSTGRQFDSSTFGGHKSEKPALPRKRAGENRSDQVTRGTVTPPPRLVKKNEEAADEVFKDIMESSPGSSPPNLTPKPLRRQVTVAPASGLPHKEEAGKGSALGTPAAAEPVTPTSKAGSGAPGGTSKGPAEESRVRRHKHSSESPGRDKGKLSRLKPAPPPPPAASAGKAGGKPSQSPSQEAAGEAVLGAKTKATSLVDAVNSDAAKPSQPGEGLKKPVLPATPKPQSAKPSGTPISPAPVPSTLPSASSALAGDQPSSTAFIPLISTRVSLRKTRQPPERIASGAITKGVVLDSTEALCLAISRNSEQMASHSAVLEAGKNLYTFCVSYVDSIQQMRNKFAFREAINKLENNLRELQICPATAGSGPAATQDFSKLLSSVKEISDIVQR
Target sequence (Q13671 whole entry, looked up): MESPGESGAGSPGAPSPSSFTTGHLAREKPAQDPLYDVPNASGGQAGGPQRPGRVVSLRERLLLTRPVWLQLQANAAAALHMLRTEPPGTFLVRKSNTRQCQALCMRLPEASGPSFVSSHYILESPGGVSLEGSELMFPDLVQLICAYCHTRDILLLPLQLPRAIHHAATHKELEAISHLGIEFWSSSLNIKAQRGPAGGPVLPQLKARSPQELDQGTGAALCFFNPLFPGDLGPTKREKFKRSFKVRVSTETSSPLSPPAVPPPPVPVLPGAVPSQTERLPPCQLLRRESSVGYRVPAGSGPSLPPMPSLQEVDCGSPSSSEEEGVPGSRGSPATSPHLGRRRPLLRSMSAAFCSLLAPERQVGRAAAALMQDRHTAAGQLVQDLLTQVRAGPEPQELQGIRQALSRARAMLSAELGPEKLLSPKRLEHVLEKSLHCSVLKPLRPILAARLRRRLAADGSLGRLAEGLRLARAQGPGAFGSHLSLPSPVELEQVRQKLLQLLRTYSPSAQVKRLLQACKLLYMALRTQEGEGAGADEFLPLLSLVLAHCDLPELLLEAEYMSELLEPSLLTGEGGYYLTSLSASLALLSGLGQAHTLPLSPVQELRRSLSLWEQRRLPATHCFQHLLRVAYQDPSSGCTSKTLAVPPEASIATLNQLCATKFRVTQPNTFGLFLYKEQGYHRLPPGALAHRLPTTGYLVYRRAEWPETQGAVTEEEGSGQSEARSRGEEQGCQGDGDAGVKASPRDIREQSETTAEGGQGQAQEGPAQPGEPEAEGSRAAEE
UHRF1 MBD2 ctr – human UHRF1 methylated DNA binding inhibitors; AID 687016; 370,000 tested, 0.75% active; UHRF1 binding to methylated oligo, TR-FRET; inhibition, % at 4.4 µM; Q96T88; in the data active = inhibition above about 21%;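 also: UHRF1 SRA domain binding a hemimethylated CpG hairpin DNA probe; 0% = median of test compound wells and 100% = reference inhibitor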
TDP2 inh conf – confirmation of human TDP2 inhibitors; inhibition, % at 12.8 µM; recombinant human TDP2, absorbance read-out; AID 743263; 1,100 tested, 22% active; shares compounds with TDP2 inh; in the data active = inhibition above about 25%;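 also: 0% = vehicle with enzyme and 100% = no enzyme buffer only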
IN multimer act – counter-screen for LEDGF/p75 integration inhibitors: HIV-1 integrase multimerization activators. shares compounds with LEDGF integ inh. activation, % at 7.7 µM. 2,000 tested, 17% active. TR-FRET HIV-1 integrase multimerization, biochemical; in the data active = activation above about 8.9%
TRFRET interf – TR-FRET optical interference, LEDGF/p75 integration counter-screen. shares compounds with LEDGF integ inh. TR-FRET optical interference counterscreen, HIV-1 IN multimerization. inhibition, % at 7.7 µM. 2,000 tested, under 10 active;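 active = inhibition above the mean over all tested compounds plus 3 SD, which no compound reached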;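 also: 0% = integrase with antibodies and DMSO and 100% = antibodies without integrase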
IN-LEDGF confirm – LEDGF/p75-dependent HIV-1 integration inhibition, confirmation. shares compounds with LEDGF integ inh. TR-FRET LEDGF/p75-dependent HIV-1 integration, biochemical. inhibition, % at 3.7 µM. 2,000 tested, 36% active; in the data active = inhibition above about 14%
* hit, by the source's call; · = no result given.

SMILES	TDP2 inh	MBD2 DNA inh	LEDGF integ inh	Rin1 Abl inh	UHRF1 MBD2 ctr	TDP2 inh conf	IN multimer act	TRFRET interf	IN-LEDGF confirm
Nn1c(SCC(=O)N2c3ccccc3Sc3ccc(Cl)cc32)nnc1-c1cc(-c2ccc(F)cc2)n[nH]1	-13	0	6	·	3	·	·	·	·
Brc1ccc(-c2nc(-c3ccccc3)no2)o1	-7	4	0	-5	3	·	·	·	·
CCOc1ccc(N=Nc2ccc(O)c3ncccc23)cc1	5	-6	2	2	-4	·	·	·	·
Cc1nnc(-c2ccc(Oc3ccc(Br)cc3)c([N+](=O)[O-])c2)o1	-3	5	16*	0	0	·	0	2	-7
O=C1C2C(C(=O)N1/N=C/c1cc([N+](=O)[O-])c(O)cc1O)C1C=CC2C12CC2 (configuration not stated)	-8	2	18*	3	15	·	7	-37	20*
CCc1nnc(N/N=C/c2ccc(-c3ccc([N+](=O)[O-])cc3)o2)n1N	68*	-7	46*	-3	-2	-5	9	-31	4
COc1ccc(-n2[nH]c(C)cc2=O)cc1	71*	3	19*	5	11	33*	1	-2	1
COc1ccccc1C(=O)C1CCCN(C(=O)c2cccnc2SC)C1 (configuration not stated)	-4	2	4	-3	1	·	·	·	·
CN(C)c1cccc2c1c(NS(=O)(=O)c1cn(C)cn1)nn2C	44*	-3	15*	2	-3	32*	5	-18	12
CN1[C@H](Cc2ccccc2)COc2cccc(F)c2S1(=O)=O	6	3	2	·	-2	·	·	·	·
CCc1ccccc1-c1cc(C(=O)OC)c2n(c1=O)CCC2	3	-2	0	·	0	·	·	·	·
COc1ccc(NC(=O)Nc2ccc(O)c3ccccc23)cc1	45*	-8	15*	·	1	18	7	-24	8
CCOc1ccc(CCNC(=O)C2CCCCC2)cc1OCC	4	5	2	·	0	·	·	·	·
CCCCc1cc(=O)oc2cc(OC3CCCCC3=O)ccc12 (configuration not stated)	-5	-6	18*	0	0	·	0	-1	-7
CCN(c1ccccc1)S(=O)(=O)c1cc(OC)ccc1OC	-3	-3	52*	0	-1	·	-3	10	-8
O=C(OCc1cn(Cc2ccccc2F)nn1)N1CCOCC1	-12	7	-3	·	7	·	·	·	·
O=S1(=O)c2c(cccc2N2CC[C@@H](O)C2)O[C@@H]2CCN1C2	2	2	-1	·	-1	·	·	·	·
COc1ccccc1N(/N=C1\Sc2ccccc2C1=O)C(C)=O	28*	-7	17*	-3	-8	45*	0	-1	23*
Cc1c(NS(=O)(=O)c2ccccc2)c(=O)n(-c2ccccc2)n1C	-4	-3	4	3	0	·	·	·	·
CCOc1ccc(S(=O)(=O)Nc2cc(SCC(=O)O)c(O)c3ccccc23)cc1	66*	-4	25*	4	-6	55*	2	-7	43*
COC(=O)c1sc2nc(N)c(C#N)cc2c1N	1	-2	34*	-3	9	·	2	-9	2
Cc1ccc2nc(-c3ccc(F)cc3)c(Cc3cccc(F)c3)n2c1	-10	-2	3	·	14	·	·	·	·
CCOC(=O)CCCNC(=O)OCCCN1CCC2(CCC(c3ccccc3)CC2)C1=O (configuration not stated)	-2	-1	-1	·	-2	·	·	·	·
O=C(O)CSc1cc(NS(=O)(=O)c2cccc([N+](=O)[O-])c2)c2ccccc2c1O	63*	-9	16*	1	2	70*	4	-15	63*
O=C(CSc1nccc2ccccc12)N1CCN(c2ccccn2)CC1	-8	-16	14*	-28	-16	·	3	-16	-2
SMILES	TDP2 inh	MBD2 DNA inh	LEDGF integ inh	Rin1 Abl inh	UHRF1 MBD2 ctr	TDP2 inh conf	IN multimer act	TRFRET interf	IN-LEDGF confirm
O=C(O)c1ccc(S(=O)(=O)c2ccc3c(c2)C(=O)N(c2ccc(O)cc2)C3=O)cc1	38*	-9	16*	-2	6	7	2	-8	7
O=[N+]([O-])c1c(Nc2ccccn2)cc(Cl)c2nonc12	87*	-5	70*	4	9	47*	2	-7	40*
Cc1nc(C(=O)NCCCO)cc2c1[nH]c1ccccc12	16	0	27*	-2	2	·	-2	6	-1
O=S(=O)(Nc1ccc(O)c2ccccc12)c1ccc(F)cc1	47*	-5	27*	-1	-1	19	5	-24	8
Cc1ccc(C(=O)N2CCC(Oc3cccnc3)CC2)c(C)c1	3	0	5	·	-1	·	·	·	·
c1cc(N2CCOCC2)ccc1-c1ccc2nncn2c1	1	0	-1	-7	-4	·	·	·	·
COC(=O)NCc1ccc2c(c1)OCO2	-9	-1	-5	-3	-2	·	·	·	·
CN(C)Cc1ccccc1CCc1ccccc1	-13	2	3	-1	1	·	·	·	·
COc1cccc(C(=O)N[C@H](C(=O)N2CCC[C@H]2C(=O)NCCc2ccccc2Cl)C2CCCCC2)c1	-4	-3	2	·	-1	·	·	·	·
Cc1nc(SCC(=O)N(C)c2ccccc2)[nH]c(=O)c1C	6	-7	-1	·	0	·	·	·	·
NC(=Nc1ccc(N)cc1)C(N)=Nc1ccc(N)cc1	51*	-5	39*	-2	-4	-9	1	-4	-6
Nc1c(C(=O)NCC(O)c2ccccc2)cnn1-c1ccccc1 (configuration not stated)	8	-3	6	·	1	·	·	·	·
CC12CCC(=O)N1C(C(=O)Nc1ccc(Br)cc1Cl)CS2 (configuration not stated)	-9	-5	-1	3	-3	·	·	·	·
